The target of test [1] is Dipeptidyl peptidase 9 (Homo sapiens) (UniProt Q86TI2). As to the kind of experiment: Inhibition of DPP9 binding to FP-biotin in[12C][14N]-lysine, arginine and [13C6][15N2]-lysine, arginine labeled HEK293T cells at 20 uM after 1 hr by isotopic activity-based protein profiling-MudPIT assay. The class given is cell-based. The settings on record: HEK-293T. Put shortly: (§1)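 SILAC HEK 293T: light cells (12C14N-Lys/Arg) treated with compound, heavy cells (13C6 15N2-Lys/Arg) with DMSO, 1 h at 37 °C. Proteomes were mixed 1:1 (0.5 mg each) and labeled with FP-biotin (5 μM, 1 h, 25 °C), then streptavidin-enriched, digested on bead with trypsin, and run by MudPIT. Light/heavy ratios were normalized to a DMSO/DMSO control. Only SHs with ≥2 quantifiable peptides were kept; mean ± SEM across peptides.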

Test [2] has as its target Monoacylglycerol lipase ABHD6 (Homo sapiens) (UniProt Q9BV23). Put plainly: Inhibition of ABHD6 binding to FP-biotin in [12C][14N]-lysine, arginine and [13C6][15N2]-lysine, arginine labeled HEK293T cells at 20 uM after 1 hr by isotopic activity-based protein profiling-MudPIT assay. The test is classed as cell-based. The following applies: HEK-293T. Summed up: as §1
The target of test [3] is Lysosomal thioesterase PPT2 (Homo sapiens) (UniProt Q9UMR5). As to the kind of experiment: Inhibition of PPT2 binding to FP-biotin in [12C][14N]-lysine, arginine and [13C6][15N2]-lysine, arginine labeled HEK293T cells at 20 uM after 1 hr by isotopic activity-based protein profiling-MudPIT assay. The test is classed as cell-based. The following applies: HEK-293T. Put shortly:
as §1

The target of test [4] is T1, Protein phosphatase methylesterase 1 (Homo sapiens) (UniProt Q9Y570).
T1 sequence (whole entry): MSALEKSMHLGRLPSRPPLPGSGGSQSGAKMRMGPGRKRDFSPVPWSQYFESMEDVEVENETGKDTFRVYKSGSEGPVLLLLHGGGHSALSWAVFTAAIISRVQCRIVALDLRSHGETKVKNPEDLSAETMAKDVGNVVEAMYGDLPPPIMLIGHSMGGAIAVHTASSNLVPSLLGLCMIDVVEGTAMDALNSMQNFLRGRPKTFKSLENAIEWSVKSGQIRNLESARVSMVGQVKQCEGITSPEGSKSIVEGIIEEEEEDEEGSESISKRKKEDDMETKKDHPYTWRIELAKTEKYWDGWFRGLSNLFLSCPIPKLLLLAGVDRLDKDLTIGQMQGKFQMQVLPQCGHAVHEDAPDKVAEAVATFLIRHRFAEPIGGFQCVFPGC
The following applies: HEK-293T, 20 uM.

The target in test [5] is Calcium-independent phospholipase A2-gamma (Homo sapiens) (UniProt Q9NP80). Put plainly: Inhibition of PNPLA8 binding to FP-biotin in [12C][14N]-lysine, arginine and [13C6][15N2]-lysine, arginine labeled HEK293T cells at 20 uM after 1 hr by isotopic activity-based protein profiling-MudPIT assay. The class given is cell-based. The settings on record: HEK-293T. Summed up:
as §1

For test [6], the target named is Acyl-coenzyme A thioesterase 2, mitochondrial (Homo sapiens) (UniProt P49753). As to the kind of experiment: Inhibition of ACOT2 binding to FP-biotin in [12C][14N]-lysine, arginine and [13C6][15N2]-lysine, arginine labeled HEK293T cells at 20 uM after 1 hr by isotopic activity-based protein profiling-MudPIT assay. The test is classed as cell-based. The settings on record: HEK-293T. Summed up:
as §1

Test [7] concerns the target Dipeptidyl peptidase 8 (Homo sapiens) (UniProt Q6V1X1). As to the kind of experiment: Inhibition of DPP8 binding to FP-biotin in [12C][14N]-lysine, arginine and [13C6][15N2]-lysine, arginine labeled HEK293T cells at 20 uM after 1 hr by isotopic activity-based protein profiling-MudPIT assay. The test is classed as cell-based. The settings on record: HEK-293T. Put shortly:
as §1

In test [8] the target is Neutral cholesterol ester hydrolase 1 (Homo sapiens) (UniProt Q6PIU2). As to the kind of experiment: Inhibition of AADACL1 binding to FP-biotin in [12C][14N]-lysine, arginine and [13C6][15N2]-lysine, arginine labeled HEK293T cells at 20 uM after 1 hr by isotopic activity-based protein profiling-MudPIT assay. The class given is cell-based. The settings on record: HEK-293T. Summed up:
as §1

Test [9] concerns the target sn-1-specific diacylglycerol lipase ABHD11 (Homo sapiens) (UniProt Q8NFV4). Put plainly: Inhibition of ABHD11 binding to FP-biotin in [12C][14N]-lysine, arginine and [13C6][15N2]-lysine, arginine labeled HEK293T cells at 20 uM after 1 hr by isotopic activity-based protein profiling-MudPIT assay. The test is classed as cell-based. The following applies: HEK-293T. Summed up: as §1

Test [10] has as its target T1, Protein phosphatase methylesterase 1 (Homo sapiens). The settings on record: HEK-293T, 20 uM. This is another data set of the same source.
In the next test the test system is HEK-293T. As to the kind of experiment: Effect on sulfonate ester-Rh labeled soluble proteome in HEK293T cells at 100 uM incubated for 1 hr before proteome labeling measured after 1 hr relative to control. The class given is cell-based. The following applies: Homo sapiens. Put shortly:
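HEK 293T cells (DMEM, 10% FBS, 37 °C, 5% CO2) given compound in medium for 1 h at 37 °C, washed, scraped, sonicated in PBS pH 7.5. Soluble fraction diluted to 1 mg/mL protein in PBS, labeled with CA-rhodamine or SE-rhodamine (5 μM, 1 h, 25 °C), run on reducing SDS-PAGE (10%), and band intensities read by in-gel fluorescence against DMSO-treated samples.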

The target in test [11] is Patatin-like phospholipase domain-containing protein 6 (Homo sapiens) (UniProt Q8IY17). As to the kind of experiment: Inhibition of PNPLA6 binding to FP-biotin in [12C][14N]-lysine, arginine and [13C6][15N2]-lysine, arginine labeled HEK293T cells at 20 uM after 1 hr by isotopic activity-based protein profiling-MudPIT assay. The class given is cell-based. The settings on record: HEK-293T. Put shortly:
as §1

Test [12] addresses Prolyl endopeptidase (Homo sapiens) (UniProt P48147). As to the kind of experiment: Inhibition of PREP binding to FP-biotin in [12C][14N]-lysine, arginine and [13C6][15N2]-lysine, arginine labeled HEK293T cells at 20 uM after 1 hr by isotopic activity-based protein profiling-MudPIT assay. The class given is cell-based. The following applies: HEK-293T. Put shortly: as §1
In test [13] the target is Lysophospholipase-like protein 1 (Homo sapiens) (UniProt Q5VWZ2). As to the kind of experiment: Inhibition of LYPLAL1 binding to FP-biotin in [12C][14N]-lysine, arginine and [13C6][15N2]-lysine, arginine labeled HEK293T cells at 20 uM after 1 hr by isotopic activity-based protein profiling-MudPIT assay. The test is classed as cell-based. The settings on record: HEK-293T. Put shortly:
as §1

Test [14] addresses Retinoid-inducible serine carboxypeptidase (Homo sapiens) (UniProt Q9HB40). As to the kind of experiment: Inhibition of SCPEP1 binding to FP-biotin in [12C][14N]-lysine, arginine and [13C6][15N2]-lysine, arginine labeled HEK293T cells at 20 uM after 1 hr by isotopic activity-based protein profiling-MudPIT assay. The test is classed as cell-based. The following applies: HEK-293T. Put shortly: as §1

Test [15] deals with T1, Protein phosphatase methylesterase 1 (Homo sapiens). The settings on record: HEK-293T, 50 uM.
The target of test [16] is Testis-expressed protein 30 (Homo sapiens) (UniProt Q5JUR7). As to the kind of experiment: Inhibition of C13orf27 binding to FP-biotin in [12C][14N]-lysine, arginine and [13C6][15N2]-lysine, arginine labeled HEK293T cells at 20 uM after 1 hr by isotopic activity-based protein profiling-MudPIT assay. The class given is cell-based. The following applies: HEK-293T. Put shortly:
as §1

Calls of active or inactive are those of the source. No cut-off for these calls is given here.

Dipeptidyl peptidase 9 (Homo sapiens), sequence (Q86TI2 2-863 limits assumed): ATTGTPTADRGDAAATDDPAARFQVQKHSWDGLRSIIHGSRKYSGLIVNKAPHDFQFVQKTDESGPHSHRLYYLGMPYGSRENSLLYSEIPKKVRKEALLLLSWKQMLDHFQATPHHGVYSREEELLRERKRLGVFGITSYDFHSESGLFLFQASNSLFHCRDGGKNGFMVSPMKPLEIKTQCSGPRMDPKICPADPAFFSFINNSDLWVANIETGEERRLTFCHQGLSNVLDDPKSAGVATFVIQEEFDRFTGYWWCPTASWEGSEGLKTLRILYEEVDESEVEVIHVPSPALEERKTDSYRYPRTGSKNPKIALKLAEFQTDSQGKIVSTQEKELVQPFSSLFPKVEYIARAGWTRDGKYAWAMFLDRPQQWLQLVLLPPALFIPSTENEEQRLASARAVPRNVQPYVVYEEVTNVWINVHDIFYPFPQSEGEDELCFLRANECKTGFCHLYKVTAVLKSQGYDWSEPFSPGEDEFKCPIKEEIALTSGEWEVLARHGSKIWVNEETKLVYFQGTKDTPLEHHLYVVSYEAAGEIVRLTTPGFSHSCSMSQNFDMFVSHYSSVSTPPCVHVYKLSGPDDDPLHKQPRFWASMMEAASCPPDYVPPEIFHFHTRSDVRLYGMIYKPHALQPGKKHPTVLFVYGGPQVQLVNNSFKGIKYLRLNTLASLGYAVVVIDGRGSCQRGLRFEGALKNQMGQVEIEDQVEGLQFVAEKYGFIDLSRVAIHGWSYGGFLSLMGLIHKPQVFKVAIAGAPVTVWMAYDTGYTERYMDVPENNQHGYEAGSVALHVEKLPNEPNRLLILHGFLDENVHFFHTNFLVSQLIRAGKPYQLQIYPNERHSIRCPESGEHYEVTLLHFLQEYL
Monoacylglycerol lipase ABHD6 (Homo sapiens), sequence (Q9BV23 whole entry): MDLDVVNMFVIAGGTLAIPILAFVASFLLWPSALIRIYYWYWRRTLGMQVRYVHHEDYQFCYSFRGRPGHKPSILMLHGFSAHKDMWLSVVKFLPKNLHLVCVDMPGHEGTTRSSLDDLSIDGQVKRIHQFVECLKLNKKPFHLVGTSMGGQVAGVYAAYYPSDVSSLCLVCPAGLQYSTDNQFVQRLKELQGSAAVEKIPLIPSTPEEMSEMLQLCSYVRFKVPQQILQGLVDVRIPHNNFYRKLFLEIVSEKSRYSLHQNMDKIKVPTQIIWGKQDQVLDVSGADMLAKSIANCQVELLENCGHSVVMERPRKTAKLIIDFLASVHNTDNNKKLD
Dipeptidyl peptidase 8 (Homo sapiens), sequence (Q6V1X1 whole entry, looked up): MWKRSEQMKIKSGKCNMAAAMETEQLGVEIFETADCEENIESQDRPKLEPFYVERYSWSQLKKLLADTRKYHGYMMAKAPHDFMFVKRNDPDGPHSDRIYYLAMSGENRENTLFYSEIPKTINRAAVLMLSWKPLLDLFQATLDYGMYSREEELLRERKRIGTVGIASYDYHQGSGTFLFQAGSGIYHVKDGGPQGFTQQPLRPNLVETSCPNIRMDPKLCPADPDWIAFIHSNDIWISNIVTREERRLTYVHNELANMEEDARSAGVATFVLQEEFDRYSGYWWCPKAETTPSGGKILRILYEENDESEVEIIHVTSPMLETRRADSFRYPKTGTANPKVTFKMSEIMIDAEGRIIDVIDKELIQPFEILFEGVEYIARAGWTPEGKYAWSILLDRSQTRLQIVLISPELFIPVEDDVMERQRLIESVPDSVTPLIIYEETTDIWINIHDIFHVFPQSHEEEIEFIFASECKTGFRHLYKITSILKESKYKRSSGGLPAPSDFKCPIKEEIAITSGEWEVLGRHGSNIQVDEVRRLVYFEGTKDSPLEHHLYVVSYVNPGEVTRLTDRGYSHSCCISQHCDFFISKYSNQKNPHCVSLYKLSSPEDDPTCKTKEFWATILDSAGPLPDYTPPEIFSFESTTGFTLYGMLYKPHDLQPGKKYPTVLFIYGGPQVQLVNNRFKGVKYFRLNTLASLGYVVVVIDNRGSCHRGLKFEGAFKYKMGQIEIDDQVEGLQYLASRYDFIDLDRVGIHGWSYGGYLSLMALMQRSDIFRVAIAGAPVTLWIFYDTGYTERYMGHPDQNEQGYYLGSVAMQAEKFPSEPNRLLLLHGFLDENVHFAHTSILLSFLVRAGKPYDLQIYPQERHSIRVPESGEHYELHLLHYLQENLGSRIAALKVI
Testis-expressed protein 30 (Homo sapiens), sequence (Q5JUR7 whole entry): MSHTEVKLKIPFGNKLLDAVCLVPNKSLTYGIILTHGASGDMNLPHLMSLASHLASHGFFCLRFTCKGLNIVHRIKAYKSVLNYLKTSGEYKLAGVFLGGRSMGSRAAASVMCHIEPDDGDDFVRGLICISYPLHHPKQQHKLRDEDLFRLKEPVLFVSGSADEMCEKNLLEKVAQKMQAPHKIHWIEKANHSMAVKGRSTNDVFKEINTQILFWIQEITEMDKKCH
Prolyl endopeptidase (Homo sapiens), sequence (P48147 whole entry): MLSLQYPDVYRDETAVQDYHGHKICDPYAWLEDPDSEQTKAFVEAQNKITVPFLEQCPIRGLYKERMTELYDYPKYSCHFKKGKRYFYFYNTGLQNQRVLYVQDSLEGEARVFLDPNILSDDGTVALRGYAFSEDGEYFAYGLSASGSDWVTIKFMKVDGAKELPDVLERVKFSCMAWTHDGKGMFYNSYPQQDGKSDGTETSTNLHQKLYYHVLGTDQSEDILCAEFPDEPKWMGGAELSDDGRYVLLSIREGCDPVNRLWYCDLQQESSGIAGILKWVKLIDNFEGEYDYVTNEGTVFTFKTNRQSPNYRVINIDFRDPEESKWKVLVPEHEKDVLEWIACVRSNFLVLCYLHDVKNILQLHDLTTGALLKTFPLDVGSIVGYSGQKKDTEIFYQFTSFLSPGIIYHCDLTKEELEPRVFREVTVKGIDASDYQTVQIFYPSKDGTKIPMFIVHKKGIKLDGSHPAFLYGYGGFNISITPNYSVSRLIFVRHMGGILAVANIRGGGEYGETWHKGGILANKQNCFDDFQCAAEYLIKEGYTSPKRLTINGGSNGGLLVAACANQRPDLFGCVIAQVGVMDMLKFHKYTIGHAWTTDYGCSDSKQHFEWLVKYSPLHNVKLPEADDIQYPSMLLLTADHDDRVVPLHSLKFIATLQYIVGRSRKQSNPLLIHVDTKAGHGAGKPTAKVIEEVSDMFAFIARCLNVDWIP
Acyl-coenzyme A thioesterase 2, mitochondrial (Homo sapiens), sequence (P49753 whole entry): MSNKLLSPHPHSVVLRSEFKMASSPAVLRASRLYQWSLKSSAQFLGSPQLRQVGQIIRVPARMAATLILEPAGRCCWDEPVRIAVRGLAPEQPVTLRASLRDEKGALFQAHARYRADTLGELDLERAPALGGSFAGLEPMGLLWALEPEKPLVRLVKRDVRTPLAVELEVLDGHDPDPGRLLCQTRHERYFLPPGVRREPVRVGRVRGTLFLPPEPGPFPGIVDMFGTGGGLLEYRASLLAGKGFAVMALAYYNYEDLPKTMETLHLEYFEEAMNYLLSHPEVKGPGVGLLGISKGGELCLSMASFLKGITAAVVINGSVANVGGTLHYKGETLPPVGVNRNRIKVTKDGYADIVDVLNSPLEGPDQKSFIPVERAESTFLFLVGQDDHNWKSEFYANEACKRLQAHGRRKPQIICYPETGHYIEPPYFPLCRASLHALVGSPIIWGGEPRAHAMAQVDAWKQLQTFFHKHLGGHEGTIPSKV
Patatin-like phospholipase domain-containing protein 6 (Homo sapiens), sequence (Q8IY17 whole entry, the tested form may be a part): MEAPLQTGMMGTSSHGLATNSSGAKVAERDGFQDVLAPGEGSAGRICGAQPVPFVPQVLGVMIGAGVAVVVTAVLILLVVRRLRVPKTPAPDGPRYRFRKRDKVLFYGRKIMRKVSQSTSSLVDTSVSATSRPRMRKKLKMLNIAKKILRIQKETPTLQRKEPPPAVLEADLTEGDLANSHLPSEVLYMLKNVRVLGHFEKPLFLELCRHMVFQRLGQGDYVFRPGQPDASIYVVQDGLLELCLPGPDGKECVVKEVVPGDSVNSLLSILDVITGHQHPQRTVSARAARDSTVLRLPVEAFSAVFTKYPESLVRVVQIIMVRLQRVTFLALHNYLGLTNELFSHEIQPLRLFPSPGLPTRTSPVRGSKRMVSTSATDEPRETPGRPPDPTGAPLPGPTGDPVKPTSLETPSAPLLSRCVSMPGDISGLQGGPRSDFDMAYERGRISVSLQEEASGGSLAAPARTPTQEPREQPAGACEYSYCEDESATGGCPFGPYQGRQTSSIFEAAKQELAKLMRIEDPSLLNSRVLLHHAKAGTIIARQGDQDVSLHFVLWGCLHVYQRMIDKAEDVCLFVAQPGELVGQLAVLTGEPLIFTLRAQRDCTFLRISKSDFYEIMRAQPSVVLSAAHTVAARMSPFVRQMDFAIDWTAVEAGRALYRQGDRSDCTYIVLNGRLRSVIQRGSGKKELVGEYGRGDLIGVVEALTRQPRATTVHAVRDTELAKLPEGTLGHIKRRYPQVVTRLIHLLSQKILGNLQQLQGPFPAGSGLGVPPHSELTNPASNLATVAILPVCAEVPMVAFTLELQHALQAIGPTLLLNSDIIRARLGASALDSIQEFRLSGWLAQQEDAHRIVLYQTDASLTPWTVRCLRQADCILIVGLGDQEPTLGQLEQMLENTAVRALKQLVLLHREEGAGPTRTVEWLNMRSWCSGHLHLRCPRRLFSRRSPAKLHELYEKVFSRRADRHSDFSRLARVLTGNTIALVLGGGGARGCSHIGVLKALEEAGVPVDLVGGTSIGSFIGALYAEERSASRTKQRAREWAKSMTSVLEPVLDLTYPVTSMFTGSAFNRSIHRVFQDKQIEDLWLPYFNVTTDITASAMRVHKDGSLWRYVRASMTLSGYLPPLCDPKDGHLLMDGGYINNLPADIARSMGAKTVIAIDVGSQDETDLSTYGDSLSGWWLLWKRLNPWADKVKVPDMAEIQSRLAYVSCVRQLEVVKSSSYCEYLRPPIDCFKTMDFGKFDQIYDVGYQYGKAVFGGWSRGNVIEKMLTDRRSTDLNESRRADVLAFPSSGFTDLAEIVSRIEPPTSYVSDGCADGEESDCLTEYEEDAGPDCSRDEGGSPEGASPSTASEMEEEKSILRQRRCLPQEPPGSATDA

For `N#C/C(=C\c1cccn1S(=O)(=O)c1cccc([N+](=O)[O-])c1)S(=O)(=O)c1ccc(F)cc1`, the inhibition entry in test [1], in test [2], in test [3], in test [5], in [6] and in [7] was “inactive” each time. Also, the inhibition result in test [8], in [9], in test [11], in test [12], in [13] and in test [14] was “inactive” throughout. The inhibition result in test [16] is “inactive”. The inhibition result in [4], in test [10] and in [15] was “Active” throughout. Moreover, the outcome with HEK-293T was inactive.

The values above are taken from ChEMBL document CHEMBL2203175, “Discovery and optimization of sulfonyl acrylonitriles as selective, covalent inhibitors of protein phosphatase methylesterase-1” (J Med Chem, 2011).
